In experiment [1] the test system is Cavia porcellus. In words: Antagonist activity was determined by the ability to inhibit of LTD4 (leukotriene D4) induced bronchospasm when administered perorally with respect to REV-5901 compound. It is filed as functional. Conditions: po. In a few lines:
(§1)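 Guinea pig bronchoconstriction induced by LTD4 or by ovalbumin. Antagonist was dosed orally to awake animals 120 min before the agonist, which is 95 min before anesthetic. […] Single-dose lines give percent inhibition at the stated oral dose.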

Experiment [2] has as its system Cavia porcellus. Put plainly: Antagonist activity was determined by the ability to inhibit of LTD4 (leukotriene D4) induced bronchospasm when administered intraduodenally with respect to REV-5901 compound. Type of experiment: functional. Conditions: intraduodenal. The method in brief: (§2)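 Guinea pig bronchoconstriction induced by LTD4 or by ovalbumin. Antagonist was given intraduodenally 10 min before the agonist. […] Single-dose lines give percent inhibition at the stated id dose.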

The species entered for experiment [3] is Cavia porcellus. In words: relative potency antagonist on LTD4-induced contraction of isolated guinea pig trachea. It is filed as functional. The method in brief: (§3)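 Guinea pig tracheal spirals stretched to near-optimal length and equilibrated 1.5 h, washed every 15 min. Indomethacin (5 μM) was present in all tissues. Cumulative LTD4 dose-response curves were recorded isometrically via force transducers. Paired proximal/distal strips from one animal got solvent control or drug. Values are negative log, mean ± SEM, and were compared by Student's t test.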

For experiment [4], the species on record is Cavia porcellus. Put plainly: Antagonist activity towards LTD4-induced contraction of isolated guinea pig. Type of experiment: functional. In a few lines: as §3
In experiment [5] the test system is Cavia porcellus. In words: Antagonist activity was determined by the ability to inhibit of ovalbumin induced bronchospasm when administered intraduodenally with respect to REV-5901 compound. Type of experiment: functional. Conditions: intraduodenal. The method in brief:
as §2

For experiment [6], the system named is Cavia porcellus. In words: Relative inhibitory potency against ovalbumin induced bronchospasm when administered perorally with respect to LY-171,883 compound.
Experiment [7] concerns Cavia porcellus. Put plainly: Antagonist activity was determined by the ability to inhibit of ovalbumin induced bronchospasm when administered perorally with respect to REV-5901 compound. Type of experiment: functional. Conditions: po. The method in brief: as §1
Experiment [8] relates to Cavia porcellus. In words: Relative inhibitory potency against LTD4 (leukotriene D4) induced bronchospasm when administered perorally with respect to REV-5901 compound. Type of experiment: functional.
The test system of experiment [9] is Cavia porcellus. Put plainly: Relative inhibitory potency against LTD4 (leukotriene D4) induced bronchospasm when administered intraduodenally with respect to REV-5901 compound. It is filed as functional.

By ED50 is commonly meant the midpoint of the dose-response relation. Lower therefore signals greater potency. As for `CCCCCC(O)c1cccc(OCc2ccc3ccccc3n2)c1` (centres undefined) [REV-5901], the ED50 in the experiment with Cavia porcellus [1] worked out at 52 mg/kg; in the experiment on Cavia porcellus [2] it was 51 mg/kg; in the experiment on Cavia porcellus [5], 47 mg/kg; with Cavia porcellus [7] it was 87 mg/kg. The Potency in the experiment listed under Cavia porcellus [3] was 8; with Cavia porcellus [6], 2.3; with Cavia porcellus [8] it was 1.6; in the experiment on Cavia porcellus [9], 8.5. The pkb in the experiment listed under Cavia porcellus [4] is 5.64.
